Reference: ChEMBL document CHEMBL1132401, “Glycosylation of fluoroquinolones through direct and oxygenated polymethylene linkages as a sugar-mediated active transport system for antimicrobials” (1999)
In brackets after ≈: the same amount, converted by molar mass.

How the values were obtained:
[1] = system: Staphylococcus epidermidis; test: Minimum concentration required to prevent the growth of multiply resistant Staphylococcus epidermidis (MRSE) coag.-neg. Staph. A0245; format: functional
In short: (§1)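 Agar dilution susceptibility testing per NCCLS guidelines against resistant clinical isolates, with nonresistant ATCC stock strains run as controls. Plates were read at 19–24 h of incubation. MIC reported in µg/mL.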

Enterococcus faecium [2] = test: Minimum concentration required to prevent the growth of nonresistant stock strain Enterococcus faecium 19434 from American Type Culture Collection (ATCC); format: functional
In short: (§2)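 Agar dilution susceptibility testing per NCCLS guidelines, covering clinical isolates (including resistant phenotypes) and nonresistant ATCC stock strains as controls. Plates read after 19–24 h of incubation. MIC reported in μg/mL.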

Staphylococcus aureus [3] = test: Minimum concentration required to prevent the growth of multiply resistant (MRSA) and cipro resistant (Cipro-R) Staphylococcus aureus strain A2800; format: functional; in short: as §1
Escherichia coli [4] = test: Minimum concentration required to prevent the growth of cipro resistant (Cipro-R) Escherichia coli strain AA; format: functional; in short: as §2
Listeria monocytogenes [5] = test: Minimum concentration required to prevent the growth of Listeria monocytogenes strain A0182; format: functional; in short: as §2
Enterococcus faecium [6] = test: Minimum concentration required to prevent the growth of vancomycin resistant (VanA) Enterococcus faecium strain A1745; format: functional; in short: as §1
Staphylococcus aureus [7] = test: Minimum concentration required to prevent the growth of multiply resistant (MRSA) Staphylococcus aureus strain A0171; format: functional; in short: as §1
Enterococcus faecalis [8] = test: Minimum concentration required to prevent the growth of vancomycin resistant (VanB) Enterococcus faecalis strain A1081; format: functional; in short: as §1
[9] = system: Staphylococcus epidermidis; test: (§3) Minimum concentration required to prevent the growth of multiply resistant Staphylococcus epidermidis (MRSE) coag.-neg. Staph. A0244; format: functional; in short: as §1
[10] = system: Staphylococcus epidermidis; test: Minimum concentration required to prevent the growth of multiply resistant Staphylococcus epidermidis (MRSE) and cipro resistant (Cipro-R) coag.-neg. Staph. A0248; format: functional; in short: as §1
Enterococcus faecium [11] = test: Minimum concentration required to prevent the growth of vancomycin resistant (VanB) Enterococcus faecium strain A0803; format: functional; in short: as §1
Escherichia coli [12] = test: Minimum concentration required to prevent the growth of cipro resistant (Cipro-R) Escherichia coli strain A3529; format: functional; in short: as §2
Klebsiella oxytoca = test: Minimum concentration required to prevent the growth of cipro resistant (Cipro-I) Klebsiella oxytoca strain A3530; format: functional; in short: as §1
Listeria monocytogenes [13] = test: Minimum concentration required to prevent the growth of Listeria monocytogenes strain A0183; format: functional; in short: as §2
Staphylococcus aureus [14] = test: Minimum concentration required to prevent the growth of multiply resistant (MRSA) Staphylococcus aureus strain A0170; format: functional; in short: as §1
Pseudomonas aeruginosa [15] = test: Minimum concentration required to prevent the growth of Pseudomonas aeruginosa strain 28215; format: functional; in short: as §2
Pseudomonas aeruginosa [16] = test: Minimum concentration required to prevent the growth of Pseudomonas aeruginosa strain 28245; format: functional; in short: as §2
Staphylococcus aureus [17] = test: Minimum concentration required to prevent the growth of multiply resistant (MRSA) and cipro resistant (Cipro-R) Staphylococcus aureus strain A2043; format: functional; in short: as §1
Escherichia coli [18] = test: Minimum concentration required to prevent the growth of nonresistant stock Escherichia coli strain 25922 from American Type Culture Collection (ATCC); format: functional; details: ATCC25922; in short: as §2
Enterococcus faecium [19] = test: Minimum concentration required to prevent the growth of vancomycin resistant (VanB) Enterococcus faecium strain A1087; format: functional; in short: as §1
Escherichia coli [20] = test: Minimum concentration required to prevent the growth of cipro resistant (Cipro-R) Escherichia coli strain A3228; format: functional; in short: as §2
[21] = system: Staphylococcus epidermidis; test: Minimum concentration required to prevent the growth of multiply resistant Staphylococcus epidermidis (MRSE) and cipro resistant (Cipro-R) coag.-neg. Staph. A0247; format: functional; in short: as §1
Klebsiella pneumoniae = test: Minimum concentration required to prevent the growth of cipro resistant (Cipro-I) Klebsiella pneumoniae strain AM; format: functional; in short: as §1
Enterococcus faecalis [22] = test: Minimum concentration required to prevent the growth of vancomycin resistant (VanA) Enterococcus faecalis strain A0401; format: functional; in short: as §1
Enterococcus faecalis [23] = test: Minimum concentration required to prevent the growth of high level gentamicin and beta- lactamase resistant (HLGR, BLA+) Enterococcus faecalis strain A0090; format: functional; in short: as §1
Staphylococcus aureus [24] = test: Minimum concentration required to prevent the growth of nonresistant stock strain Staphylococcus aureus 29213 from American Type Culture Collection (ATCC)
Enterococcus faecalis [25] = test: Minimum concentration required to prevent the growth of vancomycin resistant (VanB) Enterococcus faecalis strain A1079; format: functional; in short: as §1
[26] = system: Staphylococcus epidermidis; test: as §3
Enterococcus faecalis [27] = test: Minimum concentration required to prevent the growth of high level gentamicin and beta- lactamase resistant (HLGR, BLA+) Enterococcus faecalis strain A0089; format: functional; in short: as §1
Enterococcus faecalis [28] = test: Minimum concentration required to prevent the growth of nonresistant stock strain Enterococcus faecalis 51299 from American Type Culture Collection (ATCC); format: functional; details: Enterococcus faecalis; read-out: MIC; in short: as §1
Enterococcus faecalis [29] = test: Minimum concentration required to prevent the growth of nonresistant stock strain Enterococcus faecalis 29212 from American Type Culture Collection (ATCC); format: functional; in short: as §1
Enterococcus faecalis [30] = test: Minimum concentration required to prevent the growth of vancomycin resistant (VanA) Enterococcus faecalis strain A0402; format: functional; details: Enterococcus faecalis; read-out: MIC; in short: as §1
Staphylococcus aureus [31] = test: Minimum concentration required to prevent the growth of nonresistant stock strain Staphylococcus aureus 29213 from American Type Culture Collection (ATCC); remark: listed apart in the source
[32] = Enterococcus faecalis, read-out: MIC
[33] = Enterococcus faecium, read-out: MIC
[34] = Listeria monocytogenes, read-out: MIC
[35] = Staphylococcus aureus, read-out: MIC

O=C(O)c1cn(C2CC2)c2cc(N3CCN(C4OC(CO)C(O)C(O)C4O)CC3)c(F)cc2c1=O (stereo in doubt; form 3)
MIC [1]: 0.5 µg/mL (≈ 1.01 µM) | MIC (Enterococcus faecium [2]): 8 µg/mL (≈ 16.2 µM) | MIC (Staphylococcus aureus [3]): > 32 µg/mL | MIC (Escherichia coli [4]): 8 µg/mL (≈ 16.2 µM) | MIC (Listeria monocytogenes [5]): 2 µg/mL (≈ 4.05 µM) | MIC (Enterococcus faecium [6]): > 32 µg/mL | MIC (Staphylococcus aureus [7]): 0.5 µg/mL (≈ 1.01 µM) | MIC (Enterococcus faecalis [8]): 1 µg/mL (≈ 2.03 µM) | MIC [9]: 1 µg/mL (≈ 2.03 µM) | MIC [10]: > 32 µg/mL | MIC (Enterococcus faecium [11]): 4 µg/mL (≈ 8.11 µM) | MIC (Escherichia coli [12]): 32 µg/mL (≈ 64.8 µM) | MIC (Klebsiella oxytoca): 8 µg/mL (≈ 16.2 µM) | MIC (Listeria monocytogenes [13]): 2 µg/mL (≈ 4.05 µM) | MIC (Staphylococcus aureus [14]): 0.5 µg/mL (≈ 1.01 µM) | MIC (Pseudomonas aeruginosa [15]): 0.5 µg/mL (≈ 1.01 µM) | MIC (Pseudomonas aeruginosa [16]): 4 µg/mL (≈ 8.11 µM) | MIC (Staphylococcus aureus [17]): > 32 µg/mL | MIC (Escherichia coli [18]): < 0.03 µg/mL | MIC (Enterococcus faecium [19]): 4 µg/mL (≈ 8.11 µM) | MIC (Escherichia coli [20]): > 32 µg/mL | MIC [21]: > 32 µg/mL | MIC (Klebsiella pneumoniae): 4 µg/mL (≈ 8.11 µM)

Cl.O=C(O)c1cn(C2CC2)c2cc(N3CCNCC3)c(F)cc2c1=O [CIPROFLOXACIN HYDROCHLORIDE]
MIC (Enterococcus faecalis [22]): 1 µg/mL | MIC (Enterococcus faecalis [22]; [32]): 2 µg/mL | MIC [1]: 0.5 µg/mL | MIC ([1]; Staphylococcus epidermidis, read-out: MIC): 0.5 µg/mL | MIC (Enterococcus faecium [2]): 8 µg/mL | MIC (Enterococcus faecium [2]; [33]): 8 µg/mL | MIC (Enterococcus faecalis [23]): 1 µg/mL | MIC (Listeria monocytogenes [5]): 1 µg/mL | MIC (Listeria monocytogenes [5]; [34]): 1 µg/mL | MIC (Staphylococcus aureus [24]): 0.5 µg/mL | MIC (Staphylococcus aureus [7]): 0.5 µg/mL | MIC (Staphylococcus aureus [7]; [35]): 0.5 µg/mL | MIC (Enterococcus faecalis [8]): 0.5 µg/mL | MIC (Enterococcus faecalis [8]; [32]): 0.5 µg/mL | MIC [9]: 1 µg/mL | MIC (Enterococcus faecium [11]): 2 µg/mL | MIC (Enterococcus faecium [11]; [33]): 2 µg/mL | MIC (Enterococcus faecalis [25]): 1 µg/mL | MIC [26]: 1 µg/mL | MIC (Enterococcus faecalis [27]): 1 µg/mL | MIC (Enterococcus faecalis [27]; [32]): 2 µg/mL | MIC (Listeria monocytogenes [13]): 1 µg/mL | MIC (Listeria monocytogenes [13]; [34]): 1 µg/mL | MIC (Enterococcus faecalis [28]): 1 µg/mL | MIC (Staphylococcus aureus [14]): 0.5 µg/mL | MIC (Staphylococcus aureus [14]; [35]): 0.25 µg/mL | MIC (Pseudomonas aeruginosa [16]; Pseudomonas aeruginosa, read-out: MIC): 1 µg/mL | MIC (Enterococcus faecalis [29]): 1 µg/mL | MIC (Enterococcus faecalis [30]): 1 µg/mL | MIC (Enterococcus faecium [19]): 4 µg/mL | MIC (Enterococcus faecium [19]; [33]): 4 µg/mL | MIC (Staphylococcus aureus [31]): 0.5 µg/mL | MIC (Klebsiella pneumoniae): 2 µg/mL | MIC (Klebsiella pneumoniae; Klebsiella pneumoniae, read-out: MIC): 2 µg/mL
